An excerpt weighted towards active compounds, which were near 12% of everything screened.
KCC2 mod: KCC2 (human) Cl- transport modulation. KCC2 cells, thallium flux FluoZin-2 fluorescence. AID 1456. Q9H2X9. B-score of Tl+ flux slope (higher = more flux/activation; lower = inhibition) at 10 µM. 190,000 compounds, 2.2% hits;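 active means thallium flux slope and its plate-corrected score both differing from the plate sample mean at a set confidence after two filtering rounds, in either direction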;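 further: slope of fluorescence scaled to starting intensity during 10 to 20 s after thallium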
ROMK primary: modulators of human ROMK potassium channel. Tet-inducible ROMK, thallium flux fluorescence; actives lie on both sides. B-score at 10 µM. 130,000 compounds, 2% hits;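 active means signal ratio slope over the read window, or its plate-corrected B-score, at least 3 SD from the plate mean, either direction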;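 further: B-score of the F/F0 ratio slope over 7 to 12 s after thallium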
WT yeast gro inh: growth inhibition of WT yeast, mitochondrial fusion screen; inhibition, % at 10 µM; mitochondrial fusion phenotypic screen, WT strain; 190,000 compounds, 2.1% hits; AID 1362; in the data active means inhibition above about 58%; tested in S. cerevisiae
Lmaj promast: reduces viability of Leishmania major promastigotes. resazurin fluorescence viability. inhibition, % at 10 µM. 200,000 compounds, 9% hits; in the data active means inhibition above about 50%;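 further: promastigotes grown with compound for 44 hours at 28 °C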
Diaph act CS: counter-screen for diaphorase-based assays: diaphorase activators and chemical reducers | Diaphorase/resazurin coupled assay, resorufin fluorescence, 16 min; active compounds read high; 1 = vehicle wells, 0 = NADH-free wells | activation factor at 20 µM | 190,000 compounds, 0.005% hits | AID 1229;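 active means diaphorase activity raised at least twofold by the compound at 20 µM; inactive means activation factor below 2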
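Material: bacterial diaphorase enzyme (C. kluyveri); amount: enzyme 0.07 U/mL final; reagent: NADH substrate 0.114 mM plus resazurin dye 0.1 mM, final; doses: single compound dose of 20 µM, 1% DMSO final; timing: 16 min enzyme reaction, ambient temperature; measured by: fluorescence of resorufin, 544 nm excitation, 590 nm emission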
Diaphorase inh: counter-screen for diaphorase-based assays: diaphorase inhibitors and chemical oxidizers. diaphorase resazurin-to-resorufin fluorescence, NADH, 16 min; bacterial (C. kluyveri) enzyme, not human. inhibition, % at 20 µM. 190,000 compounds, 0.69% hits;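 active means primary screen inhibition at 20 µM above a set limit, cut at about 50% in these data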;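 further: plate controls were DMSO with full reaction for no effect and wells lacking NADH for full effect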
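Assay system: diaphorase enzyme from Clostridium kluyveri. Quantity: enzyme working solution with 0.14 U/mL diaphorase. Schedule: reaction incubation of 16 min at room temperature. Technique: resorufin fluorescence, excitation 544 nm, emission 590 nm. Controls: No-NADH positive control and DMSO neutral control.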
The depositor's hits bear a star; / = no result given.

SMILES | KCC2 mod | ROMK primary | WT yeast gro inh | Lmaj promast | Diaph act CS | Diaphorase inh
Brc1ccc(CNc2nc3ccccc3n2CCN2CCCCC2)cc1 | -1.1 | / | / | / | / | /
O=C(c1cncc(Br)c1)N1CCc2ccccc2C1 | 0.14 | 1.1 | 0 | 1 | 0.9 | 11
O=C(Cn1c(=O)oc2cc(S(=O)(=O)N3CCCC3)ccc21)NC1CCCc2ccccc21 (stereo not drawn) | -0.71 | / | 14 | 100* | 1.1 | -13
O=C(CSc1nc2ccccc2o1)NCCOc1ccccc1 | -1.1 | -2.8 | -4 | -5 | 0.8 | 24
O=c1c2sccc2nc(SCc2cc(=O)n3cc(Br)ccc3n2)n1Cc1ccccn1 | -1.7 | -0.11 | 7 | 55* | 0.8 | 22
CCOC(=O)c1ccc(Oc2nc(OC)cc(OC)n2)cc1 | -0.072 | 0.12 | 1 | 2 | 0.9 | 5
COc1ccccc1NC(=O)CC1Nc2ccccc2NC1=O (stereo not drawn) | / | -0.22 | 16 | -4 | 0.9 | 5
CC(=O)Nc1ccc(CN2CCN(C3CCCCC3)C(CCO)C2)cc1 (stereo not drawn) | / | -0.016 | 4 | -3 | 1 | -3
CCOC(=O)c1c(C)n(-c2ccc(C)cc2)c2c(C(C(C)=O)C(=O)O)c(Br)c(O)c(O)c12 (stereo not drawn) | -0.0037 | -0.064 | 43 | 50* | 0.3 | 72*
CC(=O)N1N=C(c2ccccc2)OC1c1ccc([N+](=O)[O-])s1 (stereo not drawn) | -0.2 | -0.18 | -8 | 100* | 0.9 | 11
CCN1CCCC(CO)(Cc2ccccc2)C1 (stereo not drawn) | -0.26 | -1.1 | -3 | 1 | 0.8 | 17
CCn1c(SCC(=O)Nc2ccccc2C)nc2nc3c(cc2c1=O)COC(C)(C)C3 | 0.5 | / | / | / | / | /
COc1cc(SC)ccc1C(=O)NCCOc1ccc(F)cc1 | -1.7 | / | 16 | 58* | 0.8 | 16
COc1ccc(N2CCN(C(=O)CCN3C(=S)NC(C)(C)CC3C)CC2)cc1 (stereo not drawn) | / | 0.014 | 7 | 4 | 0.8 | 18
Cc1ccccc1N1CCN(C(=O)c2ccc(Oc3ccc(C(F)(F)F)cn3)cc2)CC1 | / | / | 75* | -2 | 0.7 | 27
c1cc2c(cc1OCCNC1CCCC1)CCC2 | 0.55 | -0.34 | 6 | 76* | 0.9 | 7
N#Cc1ccc(-c2cccnc2)nc1SCc1ccc(Cl)c(Cl)c1 | 1.5 | / | 75* | 8 | 0.9 | 8
Cc1cc(C)c2nc(NNC(=O)c3ccc(S(=O)(=O)N4CCCC(C)C4)cc3)sc2c1 (stereo not drawn) | 0.3 | 0.31 | 4 | 98* | 0.9 | 13
CCOc1cc(NC(=S)NCCCN2CCOCC2)c(OCC)cc1NC(=O)c1cccc(C)c1 | -0.38 | -0.011 | 16 | -2 | / | /
O=C(N/N=C/c1cccc(Oc2ccccc2)c1)c1cccc(Br)c1 | -0.46 | / | 13 | 95* | 0.9 | 10
Cn1cnnc1Sc1ccc(/C=C(\CC(=O)O)c2nc3ccccc3s2)cc1[N+](=O)[O-] | -1.5 | / | / | / | / | /
O=C(Cn1ncc2c3ccccc3n(Cc3ccccc3)c2c1=O)NCc1ccco1 | -0.26 | 0.34 | / | / | / | /
COc1cccc(C2C(=O)N(C3CCCCC3)CC(=O)N2Cc2ccc(F)cc2)c1 (stereo not drawn) | 0.89 | 0.12 | 4 | 53* | 0.9 | 10
Cc1ccnc(N2C(=O)c3cccc4c([N+](=O)[O-])ccc(c34)C2=O)c1 | / | / | 57 | 100* | 0.8 | 19
CCN1CCN(c2cc(C)c3cc(NC(=O)c4cncc(Br)c4)ccc3n2)CC1 | / | 1.7 | 1 | 100* | 1.5 | -52
O=S(=O)(Nc1ccc(S(=O)(=O)Nc2cccc3ccccc23)cc1)c1ccccc1 | -2.1 | -0.24 | -6 | 0 | 0.7 | 27
OC1(c2ccc3c(c2)OCO3)CCN(Cc2ccc(F)cc2)CC1 | 0.34 | / | / | / | / | /
COc1cc2c(C(=O)N3CCOCC3)c(CSc3ccccc3)n(C)c2cc1Br | -3.7 | -1.8 | 60* | 47 | 0.7 | 25
O=C(NN1CCOCC1)c1cc(-c2ccc(Cl)c(Cl)c2)nc2ccccc12 | -0.32 | -0.026 | -15 | -2 | 1 | 5
CCOC(=O)c1c(C)n(CC(O)CN(CC)CC)c2cc(Br)c(OC)cc12 (stereo not drawn) | / | 0.12 | -8 | 89* | 1 | 3

High-throughput results from PubChem BioAssay.
